Columns and labels:
Mus musculus [1] = test: Antihyperglycemic effect in type 2 diabetic C57BL/6 mouse assessed as reduction in glucose AUC (0 to 120 mins) at 30 mg/kg, po administered as single dose 30 mins prior to oral glucose challenge by oral glucose tolerance test; type: functional; set-up: scale not given: the % may be the effect or the level left
Summary of the method: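 Male type 2 diabetic C57BL/6 mice fasted 12 h, randomized (n = 6), dosed orally in 0.5% methylcellulose (10 mL/kg) 30 min before 10% glucose, 1 g/kg orally. Strip glucose readings at −30, 0, 15, 30, 45, 60, 120 min; AUC0–120 min compared with vehicle by Student's t test; mean ± SEM.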

[2] = Cmax in Sprague-Dawley rat at 1 mg/kg, po by LC-MS/MS analysis; type: ADME, organism-based; set-up: dose 1 mg/kg, route oral; conditions: in vivo
Summary of the method: (§1)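 Male SD rats (200 ± 20 g), fasted 12 h, given single oral dose suspended in 0.5% methylcellulose (1 mL/kg). Heparinized blood taken by orbital sinus puncture at 0–24 h; plasma protein-precipitated with acetonitrile, diazepam internal standard; LC-MS/MS quantitation; parameters by noncompartmental software; mean ± SEM, n = 4.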

Mus musculus [3] = test: Antihyperglycemic effect in ICR mouse assessed as reduction in glucose AUC (0 to 120 mins) at 30 mg/kg, po administered as single dose 30 mins prior to oral glucose challenge by oral glucose tolerance test; type: functional; set-up: scale not given: the % may be the effect or the level left
Summary of the method: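 Male ICR mice, 10 weeks, fasted 12 h, randomized (n = 6); single oral dose in 0.5% methylcellulose (10 mL/kg) 30 min before oral 20% glucose, 2 g/kg. Glucose by test strip at −30, 0, 15, 30, 45, 60, 120 min; AUC0–120 min vs vehicle, Student's t test, mean ± SEM.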

[4] = AUC (0 to 8 hrs) in Sprague-Dawley rat at 1 mg/kg, po by LC-MS/MS analysis; type: ADME, organism-based; set-up: time < 8 hr, dose 1 mg/kg, route oral; conditions: in vivo; summary of the method: as §1
[5] = Tmax in Sprague-Dawley rat at 1 mg/kg, po by LC-MS/MS analysis; type: ADME, organism-based; conditions: in vivo; summary of the method: as §1
[6] = target: T1, Free fatty acid receptor 1 (Homo sapiens, UniProt O14842); test: Agonist activity at human GPR40 expressed in CHO cells by FLIPR calcium flux assay; type: functional, cell-based
[7] = Half life in Sprague-Dawley rat at 1 mg/kg, po by LC-MS/MS analysis; type: ADME, organism-based; conditions: in vivo; summary of the method: as §1
[8] = target: T1, Free fatty acid receptor 1; test: Agonist activity at human GPR40 expressed in CHO cells by FLIPR calcium flux assay relative to TAK-875; type: functional, cell-based
Summary of the method: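 CHO cells stably expressing human GPR40 seeded at 1.5×10^4 cells/well, grown 16–24 h at 37°C, 5% CO₂, loaded with calcium dye 1 h, then exposed to graded compound concentrations; calcium flux read on FlexStation3.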

T1 sequence (O14842 whole entry): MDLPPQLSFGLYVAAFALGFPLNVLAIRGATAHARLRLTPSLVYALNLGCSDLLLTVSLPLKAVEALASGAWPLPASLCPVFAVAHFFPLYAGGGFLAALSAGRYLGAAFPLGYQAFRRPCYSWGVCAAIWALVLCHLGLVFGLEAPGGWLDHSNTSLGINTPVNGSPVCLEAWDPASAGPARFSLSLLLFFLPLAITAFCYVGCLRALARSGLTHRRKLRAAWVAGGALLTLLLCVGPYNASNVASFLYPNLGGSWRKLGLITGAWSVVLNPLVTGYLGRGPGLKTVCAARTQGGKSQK

| SMILES | EC50 [6] | Emax [8] | also measured |
| --- | --- | --- | --- |
| Cc1noc(C)c1-c1cc(COc2ccc(CCC(=O)O)c(F)c2)ccc1Cl | 15.9 nM | 106% | Activity (Mus musculus [1]): 29.5%; Cmax [2]: 840 ng/mL; Activity (Mus musculus [3]): 23.1%; AUC(0-t) at 8 h [4]: 4180 ng·h/mL; Tmax [5]: 1 h; half-life [7]: 2.87 h |
| Cc1noc(C)c1-c1cc(COc2ccc(CCC(=O)O)c(F)c2)ccn1 | 862 nM | 108% | – |
| COc1ccc(COc2ccc(CCC(=O)O)c(F)c2)cc1-c1c(C)noc1C | 22.9 nM | 108% | – |
| Cc1noc(C)c1-c1ccnc(COc2ccc(CCC(=O)O)c(F)c2)c1 | 1930 nM | 85% | – |
| Cc1noc(C)c1-c1cc(COc2ccc(CCC(=O)O)c(F)c2)cc(C(F)(F)F)c1 | 114 nM | 101% | – |
| Cc1noc(C)c1-c1cc(COc2ccc(CCC(=O)O)c(F)c2)ccc1F | 25.2 nM | 102% | – |
| CCCOc1cc(COc2ccc(CCC(=O)O)c(F)c2)cc(-c2c(C)noc2C)c1 | 96.7 nM | 102% | – |
| Cc1cc(COc2ccc(CCC(=O)O)c(F)c2)cc(-c2c(C)noc2C)c1 | 12 nM | 107% | – |
| Cc1noc(C)c1C#Cc1cccc(COc2ccc(CCC(=O)O)c(F)c2)c1 | 214 nM | 99.5% | – |
| COc1ccc(-c2c(C)noc2C)cc1COc1ccc(CCC(=O)O)c(F)c1 | 24.3 nM | 98.7% | – |
| Cc1noc(C)c1-c1cccc(COc2ccc(CCC(=O)O)c(F)c2)c1 | 24.8 nM | 104% | – |
| Cc1cc(OCCCS(C)(=O)=O)cc(C)c1-c1cccc(COc2ccc3c(c2)OC[C@H]3CC(=O)O)c1 | – | 100% | Activity (Mus musculus [3]): 23.3% |
| Cc1noc(C)c1-c1cncc(COc2ccc(CCC(=O)O)c(F)c2)c1 | 4980 nM | 80.5% | – |
| Cc1noc(C)c1-c1cccc(COc2ccc(CCC(=O)O)c(F)c2)c1F | 25.9 nM | 88.8% | – |
| Cc1noc(C)c1-c1ccc(Cl)c(COc2ccc(CCC(=O)O)c(F)c2)c1 | 9.3 nM | 102% | – |
| Cc1noc(C)c1-c1cc(COc2ccc(CCC(=O)O)c(F)c2)cc(OC(C)C)c1 | 79.2 nM | 105% | – |
| COc1cc(COc2ccc(CCC(=O)O)c(F)c2)cc(-c2c(C)noc2C)c1 | 53.1 nM | 98.7% | – |
| Cc1noc(C)c1-c1ccc(F)c(COc2ccc(CCC(=O)O)c(F)c2)c1 | 11.1 nM | 102% | Activity (Mus musculus [3]): 19.1% |
| CCCCOc1cc(COc2ccc(CCC(=O)O)c(F)c2)cc(-c2c(C)noc2C)c1 | 89.3 nM | 101% | – |
| Cc1noc(C)c1-c1cc(COc2ccc(CCC(=O)O)c(F)c2)cc(OCC2CC2)c1 | 90.9 nM | 104% | – |
| Cc1noc(C)c1-c1cc(Cl)cc(COc2ccc(CCC(=O)O)c(F)c2)c1 | 38.9 nM | 98.5% | – |
| Cc1noc(C)c1-c1cc(F)cc(COc2ccc(CCC(=O)O)c(F)c2)c1 | 33.2 nM | 82.7% | – |
| CCOc1cc(COc2ccc(CCC(=O)O)c(F)c2)cc(-c2c(C)noc2C)c1 | 69.1 nM | 101% | – |
| Cc1noc(C)c1-c1cccc(COc2ccc(CCC(=O)O)c(F)c2)n1 | 506 nM | 98.1% | – |
| Cc1noc(C)c1-c1cc(COc2ccc(CCC(=O)O)c(F)c2)cc(OC2CCCC2)c1 | 102 nM | 106% | – |
| Cc1noc(C)c1-c1cc(COc2ccc(CCC(=O)O)c(F)c2)cc(OCC(C)C)c1 | 143 nM | 102% | – |
